The record followed here is ChEMBL document CHEMBL3272200, “Synthsis and antitumor properties of bis(quinaldine) derivatives” (J Med Chem, 1977).

Series [1] concerns P388. Nature of the series: Antitumor activity against mouse P388 cells assessed as mean animal survival time at 6.25 mg/kg administered qd for 1 to 9 days relative to control. In kind it is functional. An outline of the steps:
(§1)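 P-388 leukemia survival test. The value is T/C: mean or median survival time of treated animals divided by that of control animals, expressed as a percentage. A compound counts as active if it gives reproducible T/C values of 125% or more.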

Series [2] relates to P388. Nature of the series: Antitumor activity against mouse P388 cells assessed as mean animal survival time at 100 mg/kg administered qd for 1 to 9 days relative to control. In kind it is functional. Summed up:
as §1

Series [3] in a line: Retardation factor of the compound using n-BuOH-AcOH-H2O at ratio of 3:1:2 as solvent system by silica gel based chromatography. In kind it is physicochemical.
For series [4], the system named is Calf thymus DNA. Nature of the series: Binding affinity to calf thymus DNA assessed as inhibition of DNA-dependent Escherichia coli RNA polymerase activity by measuring [14C]ATP incorporation by liquid scintillation spectrometer analysis. In kind it is nucleic-acid assay, Bos taurus. The conditions noted are these: for IC50: read-out: I50; for inhibition: Bos taurus. Summed up: (§2)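 0.125 mL mix: Tris-HCl pH 8.0 5 μmol, MgCl2 1.25 μmol, β-mercaptoethanol 1.25 μmol, CTP/UTP/GTP 0.019 μmol each, [8-14C]ATP 0.019 μmol, calf thymus DNA 3.65 μg. Compound in 5 μL MeOH (MeOH-only controls) added before the E. coli enzyme. Incubated 10 min at 37. Acid-insoluble label collected by filter-disk method and scintillation counted. Triplicates.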

In series [5] the test system is P388. Nature of the series: Antitumor activity against mouse P388 cells assessed as mean animal survival time at 25 mg/kg administered qd for 1 to 9 days relative to control. In kind it is functional. An outline of the steps:
as §1

Series [6] has as its system Calf thymus DNA. Nature of the series: Binding affinity to calf thymus DNA assessed as inhibition of DNA-dependent Escherichia coli RNA polymerase activity by measuring [14C]ATP incorporation at 7.5 uM by liquid scintillation spectrometer analysis. As to conditions: Bos taurus. In kind it is nucleic-acid assay. Summed up:
as §2

Series [7] deals with Calf thymus DNA. In words: Binding affinity to calf thymus DNA assessed as inhibition of DNA-dependent Escherichia coli RNA polymerase activity by measuring [14C]ATP incorporation at 10 uM by liquid scintillation spectrometer analysis. In kind it is nucleic-acid assay. The conditions noted are these: Bos taurus. An outline of the steps:
as §2

The subject of series [8] is Calf thymus DNA. Nature of the series: Binding affinity to calf thymus DNA assessed as inhibition of DNA-dependent Escherichia coli RNA polymerase activity by measuring [14C]ATP incorporation at 50 uM by liquid scintillation spectrometer analysis. As to conditions: Bos taurus. In kind it is nucleic-acid assay. Summed up: as §2
Series [9] relates to Calf thymus DNA. In words: Binding affinity to calf thymus DNA assessed as change in melting temperature at 10 uM by spectrophotometer analysis. In kind it is nucleic-acid assay. The conditions noted are these: Bos taurus. Summed up: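 Drug at 1×10^-5 M with 15 μg/mL calf thymus DNA in 5 mM phosphate buffer, pH 7.4. Absorbance followed at 260 nm while temperature rose at 1.0 °C/min to give the melting temperature.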

Series [10] has as its system Calf thymus DNA. In words: Binding affinity to calf thymus DNA assessed as inhibition of DNA-dependent Escherichia coli RNA polymerase activity by measuring [14C]ATP incorporation at 5 uM by liquid scintillation spectrometer analysis. In kind it is nucleic-acid assay. As to conditions: Bos taurus. An outline of the steps:
as §2

Series [11] concerns Calf thymus DNA. Nature of the series: Binding affinity to calf thymus DNA assessed as inhibition of DNA-dependent Escherichia coli RNA polymerase activity by measuring [14C]ATP incorporation at 0.1 mM by liquid scintillation spectrometer analysis. In kind it is nucleic-acid assay. The conditions noted are these: Bos taurus. Summed up:
as §2

Series [12] concerns Calf thymus DNA. Nature of the series: Binding affinity to calf thymus DNA assessed as inhibition of DNA-dependent Escherichia coli RNA polymerase activity by measuring [14C]ATP incorporation at 2.5 uM by liquid scintillation spectrometer analysis. In kind it is nucleic-acid assay. As to conditions: Bos taurus. An outline of the steps:
as §2

Series [13] relates to P388. Nature of the series: Antitumor activity against mouse P388 cells assessed as mean animal survival time at 400 mg/kg administered qd for 1 to 9 days relative to control. In kind it is functional. Summed up: as §1
Series [14] concerns P388. Nature of the series: Antitumor activity against mouse P388 cells assessed as mean animal survival time at 12.5 mg/kg administered qd for 1 to 9 days relative to control. In kind it is functional. An outline of the steps:
as §1

In the case of `CC(=O)O.Cc1cc(NCCCCCCCCNc2cc(C)nc3cc(N)ccc23)c2ccc(N)cc2n1`, the T/C with P388 [1] was found to be 134%.
As to `Cc1cc(NCCCCCCNc2cc(C)nc3cc([N+](=O)[O-])ccc23)c2ccc([N+](=O)[O-])cc2n1.Cl`, the T/C with P388 [2] was determined as 99%. The Rf in [3] was found to be 0.77.
On to `Cc1cc(NCCCCNCCCNc2cc(C)nc3cc(N)ccc23)c2ccc(N)cc2n1.Cl`, for which the IC50 in the series on Calf thymus DNA [4] came to 6 µM. The Rf in series [3] turned out to be 0.5.
As for `CC(=O)O.Cc1cc(NCCCCCCNc2cc(C)nc3cc(N)ccc23)c2ccc(N)cc2n1`, the T/C with P388 [5] is recorded as 158%.
Take `Cc1cc(NCCCCCCCNc2cc(C)nc3cc(N)ccc23)c2ccc(N)cc2n1.Cl`: the IC50 in the series on Calf thymus DNA [4] was 6 µM. Also, in [3], the Rf was 0.63.
For the molecule `Cc1cc(NCCCCNCCCNc2cc(C)nc3cc(N)ccc23)c2ccc(N)cc2n1`, the inhibition in the series with Calf thymus DNA [6] is 38%; in the series with Calf thymus DNA [7], 95%; in the series on Calf thymus DNA [4] it was “Dose-dependent effect”; in the series with Calf thymus DNA [8], 94%; in the series with Calf thymus DNA [10], 17%; with Calf thymus DNA [11], 92%. The inhibition in the series with Calf thymus DNA [12] was 0%. Moreover, in the series with Calf thymus DNA [9], the ΔTm was 19.5 °C.
Regarding `Cc1cc(NCCCCCCNc2cc(C)nc3ccc(N)cc23)c2cc(N)ccc2n1.Cl`, the thermal shift (ΔTm) in the series with Calf thymus DNA [9] was 18 °C. Besides, in the series on P388 [13], the T/C was found to be 254%.
Regarding `Cc1cc(NCCCCCCCCNc2cc(C)nc3cc(N)ccc23)c2ccc(N)cc2n1.Cl`, the IC50 in the series on Calf thymus DNA [4] turned out to be 6 µM. Moreover, the Rf in series [3] is on record as 0.7.
For `Cc1cc(NCCCNCCCNc2cc(C)nc3cc([N+](=O)[O-])ccc23)c2ccc([N+](=O)[O-])cc2n1.Cl`, in the series on P388 [5], the T/C is reported as 150%. Further, the Rf in series [3] stood at 0.69.
Take `Cc1cc(NCCCNCCCNc2cc(C)nc3cc(N)ccc23)c2ccc(N)cc2n1`: the inhibition was 31% with Calf thymus DNA [6]; 96% with Calf thymus DNA [7]; “Dose-dependent effect” with Calf thymus DNA [4]; 98% with Calf thymus DNA [8]; 9% in the series with Calf thymus DNA [10]; 94% in the series on Calf thymus DNA [11]. For the same molecule, the inhibition with Calf thymus DNA [12] is 0%. Besides, the shift in melting temperature (ΔTm) with Calf thymus DNA [9] amounted to 22.5 °C.
For the molecule `Cc1cc(NCCCCCCCCNc2cc(C)nc3cc([N+](=O)[O-])ccc23)c2ccc([N+](=O)[O-])cc2n1.Cl`, in series [3], the Rf is reported as 0.8. Besides, the T/C in the series on P388 [14] amounted to 110%.
`Cc1cc(NCCCCCCNc2cc(C)nc3cc(N)ccc23)c2ccc(N)cc2n1`: the inhibition was 50% in the series on Calf thymus DNA [6]; 91% in the series on Calf thymus DNA [7]; “Dose-dependent effect” with Calf thymus DNA [4]; 93% in the series on Calf thymus DNA [8]; 29% in the series with Calf thymus DNA [10]; 97% with Calf thymus DNA [11]. In the series with Calf thymus DNA [12], the inhibition turned out to be 0%. In addition, the thermal shift (ΔTm) in the series on Calf thymus DNA [9] was determined as 19 °C.
`CC(=O)O.Cc1cc(NCCCNCCCNc2cc(C)nc3cc(N)ccc23)c2ccc(N)cc2n1`: the T/C in the series with P388 [14] was found to be 150%.
With `Cc1cc(NCCCNCCCNc2cc(C)nc3cc(N)ccc23)c2ccc(N)cc2n1.Cl`, the IC50 in the series with Calf thymus DNA [4] is 6 µM. For the same molecule, in series [3], the Rf turned out to be 0.57.
As for `Cc1cc(NCCCCCCCCNc2cc(C)nc3cc(N)ccc23)c2ccc(N)cc2n1`, the inhibition was 91% in the series on Calf thymus DNA [6]; 95% with Calf thymus DNA [7]; “Dose-dependent effect” in the series with Calf thymus DNA [4]; 95% in the series with Calf thymus DNA [8]; 38% with Calf thymus DNA [10]; 97% in the series on Calf thymus DNA [11]. In the series on Calf thymus DNA [12], the inhibition was 0%. The shift in melting temperature (ΔTm) in the series with Calf thymus DNA [9] turned out to be 18.5 °C.
In the case of `Cc1cc(NCCCCCCCNc2cc(C)nc3cc([N+](=O)[O-])ccc23)c2ccc([N+](=O)[O-])cc2n1.Cl`, in [3], the Rf is 0.79. Besides, the T/C with P388 [14] came out at 149%.
With `CC(=O)O.Cc1cc(NCCCCCCCNc2cc(C)nc3cc(N)ccc23)c2ccc(N)cc2n1`, the T/C with P388 [1] was 196%.
Regarding `Cc1cc(NCCCCCCCNc2cc(C)nc3cc(N)ccc23)c2ccc(N)cc2n1`, the inhibition in the series with Calf thymus DNA [6] is 24%; with Calf thymus DNA [7], 63%; in the series on Calf thymus DNA [4] it was “Dose-dependent effect”; with Calf thymus DNA [8], 98%; in the series with Calf thymus DNA [10], 0%; in the series with Calf thymus DNA [11], 98%. The inhibition with Calf thymus DNA [12] worked out at 0%. Further, the ΔTm in the series with Calf thymus DNA [9] is 17 °C.
As to `CC(=O)O.Cc1cc(NCCCCNCCCNc2cc(C)nc3cc(N)ccc23)c2ccc(N)cc2n1`, in the series with P388 [5], the T/C is 165%.
As to `Cc1cc(NCCCCNCCCNc2cc(C)nc3cc([N+](=O)[O-])ccc23)c2ccc([N+](=O)[O-])cc2n1.Cl`, in [3], the Rf amounted to 0.73. Further, the T/C in the series with P388 [14] was 150%.
Turning to `Cc1cc(NCCCCCCNc2cc(C)nc3cc(N)ccc23)c2ccc(N)cc2n1.Cl`, the IC50 in the series on Calf thymus DNA [4] stood at 6 µM. In [3], the Rf worked out at 0.6.

One may read the T/C as the ratio of treated to control. Broadly, the inhibition is the relative decrease from the control value, in per cent. What is called ΔTm is the shift of the melting midpoint relative to a reference.
